Results taken from ChEMBL document CHEMBL1122143, “Adriamycin analogues. Preparation and biological evaluation of some N-perfluoroacyl analogues of daunorubicin, adriamycin, and N-(trifluoroacetyl)adriamycin 14-valerate and their 9,10-anhydro derivatives” (1982).
pIC50: −log10 of the molar value.

How the values were obtained:
Format in all cases: functional
[1] = test system: CCRF-CEM; test: Inhibitory activity against CCRF-CEM(human leukemic lymphoblastic) cells in culture.; conditions: read-out: ID50 (the source's name)
In short: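 Human leukemic lymphoblastic CCRF-CEM cells grown in culture with continuous drug exposure for 48 h; growth inhibition measured.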

[2] = test system: Mus musculus; test: In vivo growth inhibitory activity was measured against murine P388 leukemia cells as Percent increase in life span at the dose of 20.0 mg/kg/day
In short: (§1)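 Murine P388 leukemia model: 10⁶ tumor cells inoculated ip on day 0. Compound given ip once daily on days 1-4 at the stated dose. Activity was expressed as percent increase in life span relative to untreated controls.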

[3] = test system: Mus musculus; test: In vivo growth inhibitory activity was measured against murine P388 leukemia cells as Percent increase in life span at the dose of 50.0 mg/kg/day; in short: as §1
[4] = test system: Mus musculus; test: In vivo growth inhibitory activity was measured against murine P388 leukemia cells as Percent increase in life span at the dose of 40.0 mg/kg/day; in short: as §1
[5] = test system: Mus musculus; test: In vivo growth inhibitory activity was measured against murine P388 leukemia cells as Percent increase in life span at the dose of 2.0 mg/kg/day; in short: as §1
[6] = test system: Mus musculus; test: In vivo growth inhibitory activity was measured against murine P388 leukemia cells as Percent increase in life span at the dose of 80.0 mg/kg/day; in short: as §1
[7] = test system: Mus musculus; test: In vivo growth inhibitory activity was measured against murine P388 leukemia cells as percent increase in life span at the dose of 40.0 mg/kg/day; in short: as §1
[8] = test system: Mus musculus; test: In vivo growth inhibitory activity was measured against murine P388 leukemia cells as Percent increase in life span at the dose of 4.0 mg/kg/day; in short: as §1

Compound	pIC50 [1]	further results
COc1cccc2c1C(=O)c1c(O)c3c(c(O)c1C2=O)C=C(C(=O)CO)C[C@@H]3OC1CC(NC(=O)C(F)(F)C(F)(F)F)C(O)C(C)O1 (stereo partly drawn)	5.08	–
COc1cccc2c1C(=O)c1c(O)c3c(c(O)c1C2=O)C[C@@](O)(C(=O)CO)C[C@@H]3OC1CC(NC(=O)C(F)(F)F)C(O)C(C)O1 (stereo partly drawn)	6.64	ILS at 20 mg/kg/day [2]: 481%
CCCCC(=O)OCC(=O)[C@]1(O)Cc2c(O)c3c(c(O)c2[C@@H](OC2CC(NC(=O)C(F)(F)C(F)(F)F)C(O)C(C)O2)C1)C(=O)c1c(OC)cccc1C3=O (stereo partly drawn)	5.93	ILS at 50 mg/kg/day [3]: 0%
COc1cccc2c1C(=O)c1c(O)c3c(c(O)c1C2=O)C[C@@](O)(C(C)=O)C[C@@H]3OC1CC(NC(=O)C(F)(F)C(F)(F)C(F)(F)F)C(O)C(C)O1 (stereo partly drawn)	< 5.87	ILS at 40 mg/kg/day [4]: 45%
COc1cccc2c1C(=O)c1c(O)c3c(c(O)c1C2=O)C[C@@](O)(C(C)=O)C[C@@H]3O[C@H]1C[C@H](N)[C@H](O)[C@H](C)O1 [DAUNORUBICIN]	7.40	ILS at 2 mg/kg/day [5]: 91%
COc1cccc2c1C(=O)c1c(O)c3c(c(O)c1C2=O)C=C(C(C)=O)C[C@@H]3OC1CC(NC(=O)C(F)(F)C(F)(F)F)C(O)C(C)O1 (stereo partly drawn)	6.30	–
COc1cccc2c1C(=O)c1c(O)c3c(c(O)c1C2=O)C[C@@](O)(C(C)=O)C[C@@H]3OC1CC(NC(=O)C(F)(F)C(F)(F)F)C(O)C(C)O1 (stereo partly drawn)	6.00	ILS at 50 mg/kg/day [3]: 27%
CCCCC(=O)OCC(=O)C1=Cc2c(O)c3c(c(O)c2[C@@H](OC2CC(NC(=O)C(F)(F)C(F)(F)C(F)(F)F)C(O)C(C)O2)C1)C(=O)c1c(OC)cccc1C3=O (stereo partly drawn)	5.64	–
CCCCC(=O)OCC(=O)[C@]1(O)Cc2c(O)c3c(c(O)c2[C@@H](OC2CC(NC(=O)C(F)(F)F)C(O)C(C)O2)C1)C(=O)c1c(OC)cccc1C3=O (stereo partly drawn)	6.62	ILS at 40 mg/kg/day [4]: 429%
COc1cccc2c1C(=O)c1c(O)c3c(c(O)c1C2=O)C[C@@](O)(C(C)=O)C[C@@H]3OC1CC(NC(=O)C(F)(F)F)C(O)C(C)O1 (stereo partly drawn)	6.57	ILS at 80 mg/kg/day [6]: 83%
COc1cccc2c1C(=O)c1c(O)c3c(c(O)c1C2=O)C=C(C(=O)CO)C[C@@H]3OC1CC(NC(=O)C(F)(F)F)C(O)C(C)O1 (stereo partly drawn)	5.24	ILS at 40 mg/kg/day [7]: 63%
COc1cccc2c1C(=O)c1c(O)c3c(c(O)c1C2=O)C=C(C(C)=O)C[C@@H]3OC1CC(NC(=O)C(F)(F)F)C(O)C(C)O1 (stereo partly drawn)	–	ILS at 40 mg/kg/day [4]: 45%
COc1cccc2c1C(=O)c1c(O)c3c(c(O)c1C2=O)C[C@@](O)(C(=O)CO)C[C@@H]3O[C@H]1C[C@H](N)[C@H](O)[C@H](C)O1 [DOXORUBICIN]	7.18	ILS at 4 mg/kg/day [8]: 132%
CCCCC(=O)OCC(=O)C1=Cc2c(O)c3c(c(O)c2[C@@H](OC2CC(NC(=O)C(F)(F)F)C(O)C(C)O2)C1)C(=O)c1c(OC)cccc1C3=O (stereo partly drawn)	5.92	ILS at 40 mg/kg/day [4]: 27%
COc1cccc2c1C(=O)c1c(O)c3c(c(O)c1C2=O)C[C@@](O)(C(=O)CO)C[C@@H]3OC1CC(NC(=O)C(F)(F)C(F)(F)C(F)(F)F)C(O)C(C)O1 (stereo partly drawn)	5.83	ILS at 50 mg/kg/day [3]: 54%
COc1cccc2c1C(=O)c1c(O)c3c(c(O)c1C2=O)C=C(C(=O)CO)C[C@@H]3OC1CC(NC(=O)C(F)(F)C(F)(F)C(F)(F)F)C(O)C(C)O1 (stereo partly drawn)	5.14	–
COc1cccc2c1C(=O)c1c(O)c3c(c(O)c1C2=O)C=C(C(C)=O)C[C@@H]3OC1CC(NC(=O)C(F)(F)C(F)(F)C(F)(F)F)C(O)C(C)O1 (stereo partly drawn)	< 4.86	–
CCCCC(=O)OCC(=O)[C@]1(O)Cc2c(O)c3c(c(O)c2[C@@H](OC2CC(NC(=O)C(F)(F)C(F)(F)C(F)(F)F)C(O)C(C)O2)C1)C(=O)c1c(OC)cccc1C3=O (stereo partly drawn)	< 5.94	ILS at 50 mg/kg/day [3]: 0%
COc1cccc2c1C(=O)c1c(O)c3c(c(O)c1C2=O)C[C@@](O)(C(=O)CO)C[C@@H]3OC1CC(NC(=O)C(F)(F)C(F)(F)F)C(O)C(C)O1 (stereo partly drawn)	6.39	ILS at 50 mg/kg/day [3]: 372%
CCCCC(=O)OCC(=O)C1=Cc2c(O)c3c(c(O)c2[C@@H](OC2CC(NC(=O)C(F)(F)C(F)(F)F)C(O)C(C)O2)C1)C(=O)c1c(OC)cccc1C3=O (stereo partly drawn)	6.25	–
